Laboratory results from ChEMBL document CHEMBL3045677, “Sulfonamide-1,2,4-thiadiazole derivatives as antifungal and antibacterial agents: synthesis, biological evaluation, lipophilicity, and conformational studies” (2010).
≈ marks a conversion by molar mass, not a printed value.

What was measured:
Penicillium ochrochloron = experiment: Antifungal activity against Penicillium ochrochloron ATCC 9112 at 28 degC measured after 72 hr by microdilution method; type: functional; conditions: ATCC 9112, 72 h
Outline: (§1)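 Fungi were kept on malt agar at 4 °C. Spores were washed off with sterile 0.85% saline containing 0.1% Tween 80 and adjusted to about 1.0×10⁵ per well. Compounds were dissolved in DMSO (1 mg/ml stock) and serially diluted in malt broth with inoculum in 96-well plates, 72 h at 28 °C, for MIC. MFC came from subculture into fresh broth for a further 72 h at 28 °C.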

Staphylococcus aureus [1] = experiment: Antibacterial activity against Staphylococcus aureus ATCC 6538 at […] degC measured after 24 hr by microdilution method; type: functional; conditions: ATCC 6538, 24 h
Outline: (§2)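 Bacteria suspended in sterile saline at 1.0×10⁵ CFU/ml and added at 1.0×10⁴ CFU per well to LB broth with compound (1 mg/ml) in 96-well plates. Incubated 24 h at […] °C. MIC was the lowest concentration without visible growth under a binocular microscope. OD 655 nm was read against a blank and a positive control.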

Escherichia coli [2] = experiment: Antibacterial activity against Escherichia coli ATCC 35210 at […] degC measured after 24 hr by microdilution method; type: functional; conditions: ATCC 35210, 24 h; outline: as §2
Escherichia coli [3] = experiment: Antibacterial activity against Escherichia coli ATCC 35210 at […] degC measured after 72 hr by microdilution method; type: functional; conditions: ATCC 35210, 72 h
Outline: (§3)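 Bactericidal endpoint: after the 24 h broth microdilution (1.0×10⁴ CFU per well, LB broth, […] °C), wells were serially subcultured into plates of fresh broth and incubated a further 72 h. MBC was the lowest concentration with no visible growth, taken as 99.5% killing of the original inoculum.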

Aspergillus fumigatus = experiment: Antifungal activity against plant isolate Aspergillus fumigatus at 28 degC measured after 72 hr by microdilution method; type: functional; outline: as §1
Pseudomonas aeruginosa [4] = experiment: Antibacterial activity against Pseudomonas aeruginosa ATCC 27853 at […] degC measured after 72 hr by microdilution method; type: functional; conditions: ATCC 27853, 72 h; outline: as §3
Bacillus cereus [5] = experiment: Antibacterial activity against clinical isolate Bacillus cereus at […] degC measured after 24 hr by microdilution method; type: functional; outline: as §2
Talaromyces funiculosus = experiment: Antifungal activity against Talaromyces funiculosus ATCC 36839 at 28 degC measured after 72 hr by microdilution method; type: functional; conditions: ATCC 36839, 72 h; outline: as §1
Micrococcus flavus [6] = experiment: Antibacterial activity against Micrococcus flavus ATCC 10240 at […] degC measured after 24 hr by microdilution method; type: functional; conditions: ATCC 10240, 24 h; outline: as §2
Listeria monocytogenes [7] = experiment: Antibacterial activity against Listeria monocytogenes NCTC 7973 at […] degC measured after 72 hr by microdilution method; type: functional; conditions: NCTC 7973, 72 h; outline: as §3
Aspergillus versicolor = experiment: Antifungal activity against Aspergillus versicolor ATCC 11730 at 28 degC measured after 72 hr by microdilution method; type: functional; conditions: ATCC 11730, 72 h; outline: as §1
Micrococcus flavus [8] = experiment: Antibacterial activity against Micrococcus flavus ATCC 10240 at […] degC measured after 72 hr by microdilution method; type: functional; conditions: ATCC 10240, 72 h; outline: as §3
Proteus mirabilis [9] = experiment: Antibacterial activity against Proteus mirabilis at […] degC measured after 72 hr by microdilution method; type: functional; outline: as §3
Aspergillus flavus = experiment: Antifungal activity against Aspergillus flavus ATCC 9643 at 28 degC measured after 72 hr by microdilution method; type: functional; conditions: ATCC 9643, 72 h; outline: as §1
Listeria monocytogenes [10] = experiment: Antibacterial activity against Listeria monocytogenes NCTC 7973 at […] degC measured after 24 hr by microdilution method; type: functional; conditions: NCTC 7973, 24 h; outline: as §2
Trichoderma viride = experiment: Antifungal activity against Hypocrea rufa IAM 5061 at 28 degC measured after 72 hr by microdilution method; type: functional; conditions: IAM 5061, 72 h; outline: as §1
Proteus mirabilis [11] = experiment: Antibacterial activity against Proteus mirabilis at […] degC measured after 24 hr by microdilution method; type: functional; outline: as §2
Salmonella typhimurium [12] = experiment: Antibacterial activity against Salmonella enterica subsp. enterica serovar TyphimuriumATCC 13311 at […] degC measured after 72 hr by microdilution method; type: functional, Salmonella enterica subsp. enterica serovar Typhimurium; conditions: ATCC 13311, 72 h; outline: as §3
Aspergillus niger = experiment: Antifungal activity against Aspergillus niger ATCC 6275 at 28 degC measured after 72 hr by microdilution method; type: functional; conditions: ATCC 6275, 72 h; outline: as §1
Salmonella typhimurium [13] = experiment: Antibacterial activity against Salmonella enterica subsp. enterica serovar Typhimurium ATCC 13311 at […] degC measured after 24 hr by microdilution method; type: functional; conditions: ATCC 13311, 24 h; outline: as §2
Staphylococcus aureus [14] = experiment: Antibacterial activity against Staphylococcus aureus ATCC 6538 at […] degC measured after 72 hr by microdilution method; type: functional; conditions: ATCC 6538, 72 h; outline: as §3
Fulvia fulva = experiment: Antifungal activity against Passalora fulva TK5318 at 28 degC measured after 72 hr by microdilution method; type: functional; conditions: TK5318, 72 h; outline: as §1
Bacillus cereus [15] = experiment: Antibacterial activity against clinical isolate Bacillus cereus at […] degC measured after 72 hr by microdilution method; type: functional; outline: as §3
Pseudomonas aeruginosa [16] = experiment: Antibacterial activity against Pseudomonas aeruginosa ATCC 27853 at […] degC measured after 24 hr by microdilution method; type: functional; conditions: ATCC 27853, 24 h; outline: as §2

MIC (Penicillium ochrochloron) [µM] | MIC (Staphylococcus aureus [1]) [µM] | MIC (Escherichia coli [2]) [µM] | MIC (Bacillus cereus [5]) [µM] | MIC (Talaromyces funiculosus) [µM] | MIC (Micrococcus flavus [6]) [µM] | MIC (Aspergillus versicolor) [µM] | MIC (Aspergillus flavus) [µM] | MIC (Listeria monocytogenes [10]) [µM] | SMILES | MFC (Penicillium ochrochloron) [µM] | MBC (Escherichia coli [3]) [µM] | MFC (Aspergillus fumigatus) [µM] | MIC (Aspergillus fumigatus) [µM] | MBC (Pseudomonas aeruginosa [4]) [µM] | MFC (Talaromyces funiculosus) [µM] | MBC (Listeria monocytogenes [7]) [µM] | MFC (Aspergillus versicolor) [µM] | MBC (Micrococcus flavus [8]) [µM] | MBC (Proteus mirabilis [9]) [µM] | MFC (Aspergillus flavus) [µM] | further results
19.3 (≈ 10 µg/mL) | 38.6 (≈ 20.1 µg/mL) | 19.3 (≈ 10 µg/mL) | 19.3 (≈ 10 µg/mL) | 19.3 (≈ 10 µg/mL) | 19.3 (≈ 10 µg/mL) | 19.3 (≈ 10 µg/mL) | 19.3 (≈ 10 µg/mL) | 19.3 (≈ 10 µg/mL) | COc1cc(Cc2nnc(Nc3ccc([N+](=O)[O-])cc3)s2)c(S(=O)(=O)N2CCCCC2)cc1OC | 38.6 (≈ 20.1 µg/mL) | 38.6 (≈ 20.1 µg/mL) | 38.6 (≈ 20.1 µg/mL) | 19.3 (≈ 10 µg/mL) | 19.3 (≈ 10 µg/mL) | 38.6 (≈ 20.1 µg/mL) | 77.2 (≈ 40.1 µg/mL) | 38.6 (≈ 20.1 µg/mL) | 38.6 (≈ 20.1 µg/mL) | 77.2 (≈ 40.1 µg/mL) | 38.6 (≈ 20.1 µg/mL) | MFC (Trichoderma viride): 19.3 µM (≈ 10 µg/mL); MIC (Trichoderma viride): 9.7 µM (≈ 5.04 µg/mL); MIC (Proteus mirabilis [11]): 38.6 µM (≈ 20.1 µg/mL); MBC (Salmonella typhimurium [12]): 19.3 µM (≈ 10 µg/mL); MFC (Aspergillus niger): 38.6 µM (≈ 20.1 µg/mL); MIC (Aspergillus niger): 19.3 µM (≈ 10 µg/mL); MIC (Salmonella typhimurium [13]): 9.7 µM (≈ 5.04 µg/mL); MBC (Staphylococcus aureus [14]): 77.2 µM (≈ 40.1 µg/mL); MFC (Fulvia fulva): 19.3 µM (≈ 10 µg/mL); MIC (Fulvia fulva): 9.7 µM (≈ 5.04 µg/mL); MBC (Bacillus cereus [15]): 38.6 µM (≈ 20.1 µg/mL); MIC (Pseudomonas aeruginosa [16]): 9.7 µM (≈ 5.04 µg/mL)
18.4 (≈ 9.98 µg/mL) | 18.4 (≈ 9.98 µg/mL) | 18.4 (≈ 9.98 µg/mL) | 9.2 (≈ 4.99 µg/mL) | 9.2 (≈ 4.99 µg/mL) | 9.2 (≈ 4.99 µg/mL) | 9.2 (≈ 4.99 µg/mL) | 18.4 (≈ 9.98 µg/mL) | 18.4 (≈ 9.98 µg/mL) | COc1cc(Cc2nnc(Nc3ccc(C(F)(F)F)cc3)s2)c(S(=O)(=O)N2CCCCC2)cc1OC | 36.8 (≈ 20 µg/mL) | 36.8 (≈ 20 µg/mL) | 36.8 (≈ 20 µg/mL) | 9.2 (≈ 4.99 µg/mL) | 18.4 (≈ 9.98 µg/mL) | 18.4 (≈ 9.98 µg/mL) | 73.6 (≈ 39.9 µg/mL) | 18.4 (≈ 9.98 µg/mL) | 18.4 (≈ 9.98 µg/mL) | 73.6 (≈ 39.9 µg/mL) | 36.8 (≈ 20 µg/mL) | MFC (Trichoderma viride): 18.4 µM (≈ 9.98 µg/mL); MIC (Trichoderma viride): 9.2 µM (≈ 4.99 µg/mL); MIC (Proteus mirabilis [11]): 36.8 µM (≈ 20 µg/mL); MBC (Salmonella typhimurium [12]): 18.4 µM (≈ 9.98 µg/mL); MFC (Aspergillus niger): 36.8 µM (≈ 20 µg/mL); MIC (Aspergillus niger): 18.4 µM (≈ 9.98 µg/mL); MIC (Salmonella typhimurium [13]): 9.2 µM (≈ 4.99 µg/mL); MBC (Staphylococcus aureus [14]): 36.8 µM (≈ 20 µg/mL); MFC (Fulvia fulva): 18.4 µM (≈ 9.98 µg/mL); MIC (Fulvia fulva): 9.2 µM (≈ 4.99 µg/mL); MBC (Bacillus cereus [15]): 18.4 µM (≈ 9.98 µg/mL); MIC (Pseudomonas aeruginosa [16]): 9.2 µM (≈ 4.99 µg/mL)
19.1 (≈ 10 µg/mL) | 38.2 (≈ 20 µg/mL) | 19.1 (≈ 10 µg/mL) | 19.1 (≈ 10 µg/mL) | 19.1 (≈ 10 µg/mL) | 9.6 (≈ 5.03 µg/mL) | 38.2 (≈ 20 µg/mL) | 19.1 (≈ 10 µg/mL) | 19.1 (≈ 10 µg/mL) | COc1cc(Cc2nnc(Nc3ccc(Cl)cc3)s2)c(S(=O)(=O)N2CCN(C)CC2)cc1OC | 38.2 (≈ 20 µg/mL) | 76.4 (≈ 40 µg/mL) | 38.2 (≈ 20 µg/mL) | 9.6 (≈ 5.03 µg/mL) | 76.4 (≈ 40 µg/mL) | 38.2 (≈ 20 µg/mL) | 76.4 (≈ 40 µg/mL) | 38.2 (≈ 20 µg/mL) | 19.1 (≈ 10 µg/mL) | 76.4 (≈ 40 µg/mL) | 38.2 (≈ 20 µg/mL) | MFC (Trichoderma viride): 19.1 µM (≈ 10 µg/mL); MIC (Trichoderma viride): 9.6 µM (≈ 5.03 µg/mL); MIC (Proteus mirabilis [11]): 38.2 µM (≈ 20 µg/mL); MBC (Salmonella typhimurium [12]): 38.2 µM (≈ 20 µg/mL); MFC (Aspergillus niger): 38.2 µM (≈ 20 µg/mL); MIC (Aspergillus niger): 19.1 µM (≈ 10 µg/mL); MIC (Salmonella typhimurium [13]): 9.6 µM (≈ 5.03 µg/mL); MBC (Staphylococcus aureus [14]): 76.4 µM (≈ 40 µg/mL); MFC (Fulvia fulva): 19.1 µM (≈ 10 µg/mL); MIC (Fulvia fulva): 9.6 µM (≈ 5.03 µg/mL); MBC (Bacillus cereus [15]): 38.2 µM (≈ 20 µg/mL); MIC (Pseudomonas aeruginosa [16]): 19.1 µM (≈ 10 µg/mL)
